aDG glyco up – activators of alpha-DG glycosylation, primary screen, uHTS, Pro5-aDG cells, AlphaScreen. 360,000 compounds, 0.22% hits. alpha-DG glycosylation AlphaScreen (IIH6); 0% Pro5, 100% B10-LARGE cell signal. activation, % at 10 µM;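 active = activation of at least 8% versus controls, or a plate z-score of at least 8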;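 also: Pro5 are CHO cells carrying HIG-tagged alpha-DG that lacks glycosylation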
T cell modulator – modulators of CD8 T cell-vesicle binding, primary screen, mouse 2C CD8+ T cells, flow cytometry; 2C CD8+ T cell-vesicle binding; active compounds read low; AID 2052, 2009; response (vesicle binding), % at 7 µM; 330,000 compounds, 0.068% hits;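 active = response, share of CD8 T cells binding vesicles, and their 90th percentile fluorescence all below set limits, cut at about 80% in these data, passing the limit was not always enough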;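 also: values below 100% mean blocked vesicle binding to the CD8+ T cells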
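Material: 2C TCR transgenic mouse naive CD8+ T cells, MACS-purified. Also added: QL9-charged Drosophila Ld/ICAM-1/B7-1 vesicles. Timing: binding 1.5 h at 37 °C. Measured by: high-throughput flow cytometry with anti-B7-1 and anti-CD8 staining. Read-out: percent CD8+ FL2 mean versus row control. Controls: Unloaded micro-vesicles (low), QL9 vesicles with 0.7% DMSO (high).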
PolyA inh – polyadenylation inhibitors in yeast reporter cells, primary screen, luminescence, S. cerevisiae. S. cerevisiae SKY197-pL101 polyadenylation reporter, beta-gal luminescence; efflux-impaired pdr1/pdr3 knockout yeast; score 100 = 6 SD above DMSO. activity score, % at 12 µM. 300,000 compounds, 0.02% hits. AID 1875, 2009;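 active = lowest replicate activity score at least 50, where 100 means six control SD above control mean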;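 also: yeast exposed to compound for 9 h at 30 °C; higher score means more reporter readthrough which indicates perturbed polyadenylation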
Rce1 inhib – yeast Rce1p protease inhibitors, primary screen, biochemical, fluorescence, cell-free homogeneous; CAAX prenyl protease 2 (Saccharomyces cerevisiae (strain ATCC 204508 / S288c)), Q03530; yeast membranes, quenched prenylated peptide cleavage fluorescence; calls only; 290,000 compounds, 0.27% hits; AID 2563, 2010;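 active = fall in fluorescence gain of 50% or more versus controls, with final raw signal at or below 3038400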;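 also: plate controls were neutral control wells for no effect and wells lacking membranes for full effect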
Target sequence (Q03530 whole entry, looked up): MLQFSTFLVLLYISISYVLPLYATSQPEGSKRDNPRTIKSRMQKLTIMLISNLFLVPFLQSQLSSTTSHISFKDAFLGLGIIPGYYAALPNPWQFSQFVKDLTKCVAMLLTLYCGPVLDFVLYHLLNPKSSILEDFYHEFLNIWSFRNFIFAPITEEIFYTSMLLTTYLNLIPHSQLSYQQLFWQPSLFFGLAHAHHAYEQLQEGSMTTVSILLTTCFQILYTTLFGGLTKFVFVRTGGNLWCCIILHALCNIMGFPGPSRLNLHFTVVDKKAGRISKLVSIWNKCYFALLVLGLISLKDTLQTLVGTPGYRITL
aDG glyco conf – alpha-DG glycosylation enhancers, retest, confirmation, single concentration, Pro5-aDG cells; 600 compounds, 17% hits; IIH6 AlphaLISA; scaled to LARGE-overexpressing B10 cells as 100%; shares compounds with aDG glyco up; activation, % at 10 µM (by protocol); AID 651671, 2012;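 active = activation of at least 7% in one or more replicates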;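 also: cells exposed to compound for two days before detection; 0% = DMSO-treated Pro5 cells and 100% = DMSO-treated B10-LARGE cells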
* hit, by the source's call; i = inactive; / = no result shown. A selection: hits, their analogues and other compounds. The true share with any hit is near 0.51%.

SMILES	aDG glyco up	T cell modulator	PolyA inh	Rce1 inhib	aDG glyco conf
FC(F)(F)c1cccc(Cc2noc(CN3CCC(c4ccncc4)CC3)n2)c1	6.1*	193.4	-0.2	i	1.5
COc1ccccc1CCNCc1ccc(OC)c(OCc2ccccc2)c1	5.6*	170.0	-5.7	i	1.7
Nc1nc(N2CCN(C(=O)c3ccco3)CC2)nc2ccc(Br)cc12	0.2	266.6	5.7	i	/
CN(C)c1nc(-c2cn(CCC#N)c3ccccc23)cs1	5.1*	192.7	-0.6	i	2.0
Brc1ccc(CNc2ccc3ncccc3c2)cc1	2.8*	140.2	4.1	i	0.1
COc1ccccc1Oc1coc2c(CN3CCOCC3)c(O)ccc2c1=O	0.0	128.0	4.7	i	/
C#CCNC(=O)C1=C[C@H](C2CCCCC2)C[C@H](OCc2ccc(CO)cc2)O1	0.4	668.1	-6.5	i	/
O=C1C2CCC(C2)C1CN1CCOCC1 (centres undefined)	12.6*	/	/	/	-0.8
CC1(C)C2CCC1(CS(=O)(=O)NCc1ccc(C(F)(F)F)cc1)C(=O)C2 (centres undefined)	0.1	186.5	-4.7	i	/
CCCCOc1ccc(C(=O)NCC(=O)NCc2ccccn2)cc1	7.3*	325.1	-0.7	i	0.1
CCOC(=O)CN(C(=O)CSc1nnc(CNc2ccc(F)cc2)n1CC)c1ccc(F)cc1	5.2*	237.9	15.8	i	-0.5

Source: PubChem (several laboratories)
